Tests used:
KB = assay: Cytotoxicity against human KB cells after 72 hrs; format: functional, cell-based
Method in brief: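 KB cells in EMEM (4.5 g/L glucose, 10% FCS, 1% glutamine) seeded 5 × 10³/well, dosed after 24 h with compound in DMSO (<0.1%). 72 h exposure, then resazurin 2 h; fluorescence ex 560/em 590 nm. IC50 = 50% fluorescence decrease versus untreated; triplicate.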

[1] = Inhibition of sheep brain tubulin polymerization; design: species or system Ovis aries
Method in brief: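 Sheep brain tubulin (about 2–3 mg/mL), purified by two assembly–disassembly cycles, in 0.1 M MES, 0.5 mM MgCl₂, 1 mM EGTA, 1 mM GTP, pH 6.6. Assembly followed by turbidity at 350 nm, 37 °C.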

| IC50 [1] [nM] | SMILES | IC50 (KB) [nM] |
| --- | --- | --- |
| 2000 | CCCC1NC(=O)c2[nH]c3ccccc3c2-c2ccccc21 (racemic) | 32 |
| – | CC1NC(=O)c2[nH]c3ccccc3c2-c2ccccc21 (racemic) | 280 |
| – | CC1c2ccccc2-c2c(n(C)c3ccccc23)C(=O)N1C (stereo unspecified) | 28000 |
| 1000 | CCCCC1NC(=O)c2[nH]c3ccccc3c2-c2ccccc21 (racemic) | 35 |
